“Also recorded” adds a separate entry of the source.
Experiments:
[1] = system: MDA-MB-231 cells; assay: TRAIL-induced killing / TRAIL sensitization, cell viability; assay type: cell-based, human
Method in brief: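 MDA-MB-231 cells in DMEM/10% FBS seeded at 5000 cells/well and left to attach overnight. Pre-treated 4 h at 37°C with vehicle (0.1% DMSO) or 5 μM test compound, then TRAIL (up to 100 ng/mL) added for 20 h at 37°C. After 30 min at room temperature, CellTiter-Glo luminescence read. At least triplicate, at least three independent times.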

[2] = system: non-canonical NF-κB pathway; assay: Immunoblot of non-canonical NF-κB pathway; assay type: cell-based, human; conditions: MDA-MB-231 cells, 5 μM, 24 h, Fig. 4D
Method in brief: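 MDA-MB-231 cells grown in DMEM with 10% FBS, exposed to vehicle or 5 μM test compound for 24 h. Cell protein extracts immunoblotted for NIK, phospho-NF-κB2, NF-κB2 and cIAP-1/-2, with Erk 1/2 as loading control. HRP-conjugated anti-rabbit or anti-mouse secondary applied for 1 h, then enhanced chemiluminescence detection.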

## O=Cc1coc2ccccc2c1=O [3-FC, reference compound]
[1]; 3-FC alone with TRAIL, Supp. Fig. S1D
  sensitization to TRAIL: results in sensitization to TRAIL
[1]; 3-FC together with IAP inhibition, Supp. Fig. S1D
  sensitization to TRAIL with IAP inhibition: induces even greater sensitization

## Cc1ccc(S(=O)(=O)/C=C/C#N)cc1 [BAY 11-7082, reference compound]
[1]; data not shown
  effect of IKK inhibition in the model systems: failed to have any effect

## CC(C)[C@H](NC(=O)[C@H](C)N)C(=O)N[C@@H](C)C(=O)NNc1ccccc1 [MLS-0412113]
[1]; 5 μM pre-treatment 4 h, then TRAIL 20 h, Fig. 2B
  sensitization to TRAIL-mediated cell killing: no activity; also recorded: lacked TRAIL sensitizing ability altogether

## CN[C@@H](C)C(=O)N[C@H]1CCO[C@H]2CC(C)(C)[C@@H](C(=O)N[C@@H]3CCCc4ccccc43)N2C1=O [SBI-0636457]
[2]
  NIK levels: profound induction of NIK levels
  phosphorylation and processing of NF-κB2: enhanced phosphorylation and processing of NF-κB2

B1: Tumor Necrosis Factor Related Apoptosis Inducing Ligand (protein, UniProt P50591 1-281, looked up)
Tumor necrosis factor ligand …: MAMMEVQGGPSLGQTCVLIVIFTVLLQSLCVAVTYVYFTNELKQMQDKYSKSGIACFLKEDDSYWDPNDEESMNSPCWQVKWQLRQLVRKMILRTSEETISTVQEKQQNISPLVRERGPQRVAAHITGTRGRSNTLSSPNSKNEKALGRKINSWESSRSGHSFLSNLHLRNGELVIHEKGFYYIYSQTYFRFQEEIKENTKNDKQMVQYIYKYTSYPDPILLMKSARNSCWSKDAEYGLYSIYQGGIFELKENDRIFVSVTNEHLIDMDHEASFFGAFLVG
[1]; TRAIL alone, up to 100 ng/mL, 20 h, Fig. 2B
  cell death by TRAIL alone: fails to induce appreciable cell death

Reference: publication PMC3947130 (Molecular cancer therapeutics, 2013)
